# In ChEMBL document CHEMBL1152649, “Synthesis, cytotoxicity and human telomerase inhibition activities of a series of 1,2-heteroannelated anthraquinones and anthra[1,2-d]imidazole-6,11-dione homologues” (2009):
# Active and inactive are the calls of the source. The rule behind the calls is not given here.
# How the values were obtained:
# [1] = Cytotoxicity against human H1299 cells at 10 uM after 48 hrs by MTT assay; format: functional; conditions: NCI-H1299, 48 h
# Method in brief: (§1)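 H1299 non-small cell lung cancer cells were grown in RPMI 1640 with 10% FBS, penicillin and streptomycin at 37 °C under 5% CO2. About 2 × 10³ cells per well were seeded and left 24 h. Compounds were dissolved fresh in DMSO, diluted into complete medium and applied for 48 h. MTT was then added for 4 h at 37 °C, followed by lysis buffer (20% SDS, 50% DMF) for 16 h, and absorbance was read at 550 nm.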
# [2] = Cytotoxicity against human H1299 cells at 100 uM after 48 hrs by MTT assay; format: functional; conditions: NCI-H1299, 48 h; method in brief: as §1
# [3] = biological target: Telomerase reverse transcriptase (Homo sapiens) (UniProt O14746); test: Inhibition of telomerase in human H1299 cells up to 100 uM by TRAP assay; format: cell-based
# Telomerase reverse transcriptase (Homo sapiens), sequence (O14746 whole entry): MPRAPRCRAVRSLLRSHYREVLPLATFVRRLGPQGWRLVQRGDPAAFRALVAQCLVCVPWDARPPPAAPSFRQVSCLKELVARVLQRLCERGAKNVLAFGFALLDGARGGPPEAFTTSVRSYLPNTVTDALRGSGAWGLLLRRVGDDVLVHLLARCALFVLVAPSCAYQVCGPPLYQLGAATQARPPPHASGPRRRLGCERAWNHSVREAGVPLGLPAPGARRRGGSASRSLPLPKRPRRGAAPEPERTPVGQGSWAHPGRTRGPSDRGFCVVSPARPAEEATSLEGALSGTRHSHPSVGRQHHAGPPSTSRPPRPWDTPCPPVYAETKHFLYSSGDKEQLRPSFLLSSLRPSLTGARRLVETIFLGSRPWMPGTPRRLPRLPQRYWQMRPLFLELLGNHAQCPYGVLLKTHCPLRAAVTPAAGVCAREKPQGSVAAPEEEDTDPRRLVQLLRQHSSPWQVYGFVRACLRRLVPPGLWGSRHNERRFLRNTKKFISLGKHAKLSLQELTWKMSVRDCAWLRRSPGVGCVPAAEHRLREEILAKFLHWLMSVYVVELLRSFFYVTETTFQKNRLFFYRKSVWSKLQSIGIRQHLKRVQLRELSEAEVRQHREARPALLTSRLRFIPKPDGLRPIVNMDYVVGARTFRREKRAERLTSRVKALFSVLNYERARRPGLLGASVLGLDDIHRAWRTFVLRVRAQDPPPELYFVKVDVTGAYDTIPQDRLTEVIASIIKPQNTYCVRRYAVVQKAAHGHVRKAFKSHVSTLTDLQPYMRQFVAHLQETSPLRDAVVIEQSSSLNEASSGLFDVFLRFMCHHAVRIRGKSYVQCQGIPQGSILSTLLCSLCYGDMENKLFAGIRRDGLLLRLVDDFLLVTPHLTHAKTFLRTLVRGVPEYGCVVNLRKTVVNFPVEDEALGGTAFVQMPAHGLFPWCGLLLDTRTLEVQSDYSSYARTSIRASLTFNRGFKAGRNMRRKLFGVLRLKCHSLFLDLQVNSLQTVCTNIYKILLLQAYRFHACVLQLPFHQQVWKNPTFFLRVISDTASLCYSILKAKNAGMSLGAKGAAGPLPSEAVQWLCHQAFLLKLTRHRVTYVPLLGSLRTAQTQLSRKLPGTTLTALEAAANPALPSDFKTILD
# Method in brief: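 PCR-based telomeric repeat amplification protocol (TRAP). The telomerase source was total lysate of H1299 lung cancer cells, with protein measured against BSA standards. Controls were extract without inhibitor and RNase A-treated extract.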
# [4] = test system: EKVX; test: Antiproliferative activity against human EKVX cells assessed as cell growth at 10 uM; format: functional; conditions: read-out: Activity
# Method in brief: (§2)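 NCI 60 cell line panel, single-dose screen (10^-5 M) run by the developmental therapeutics program protocol. Results are given as growth percent of treated cells relative to untreated control cells for each line.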
# [5] = test system: SW-620; test: Antiproliferative activity against human SW620 cells assessed as cell growth at 10 uM; format: functional; conditions: read-out: Activity
# Method in brief: (§3)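 NCI 60 cell line panel, single dose (10^-5 M), run per the Developmental Therapeutics Program protocol (one dose mean graph). Each result is the growth percentage of treated cells relative to untreated control cells.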
# [6] = test system: MCF7; test: Antiproliferative activity against human MCF7 cells assessed as cell growth at 10 uM; format: functional; conditions: read-out: Activity; method in brief: as §2
# [7] = test system: MDA-MB-231; test: Antiproliferative activity against human MDA-MB-231 cells assessed as cell growth at 10 uM; format: functional; conditions: read-out: Activity; method in brief: as §2
# [8] = test system: MDA-MB-435; test: Antiproliferative activity against human MDA-MB-435 cells assessed as cell growth at 10 uM; format: functional; conditions: read-out: Activity; method in brief: as §2
# [9] = test system: NCI/ADR-RES; test: Antiproliferative activity against human NCI/ADR-RES cells assessed as cell growth at 10 uM; format: functional; conditions: read-out: Activity; method in brief: as §2
# [10] = test system: T47D; test: Antiproliferative activity against human T47D cells assessed as cell growth at 10 uM; format: functional; conditions: read-out: Activity; method in brief: as §3
# [11] = test system: OVCAR-5; test: Antiproliferative activity against human OVCAR5 cells assessed as cell growth at 10 uM; format: functional; conditions: read-out: Activity; method in brief: as §2
# [12] = test system: OVCAR-8; test: Antiproliferative activity against human OVCAR8 cells assessed as cell growth at 10 uM; format: functional; conditions: read-out: Activity; method in brief: as §2
# [13] = test system: SK-OV-3; test: Antiproliferative activity against human SKOV3 cells assessed as cell growth at 10 uM; format: functional; conditions: read-out: Activity; method in brief: as §2
# [14] = test system: HL-60(TB); test: Antiproliferative activity against human HL-60(TB) cells assessed as cell growth at 10 uM; format: functional; conditions: read-out: Activity
# Method in brief: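 NCI Developmental Therapeutics Program 60-cell-line one-dose screen at 10^-5 M. Readout is growth percentage of treated cells relative to untreated control cells.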
# [15] = test system: K562; test: Antiproliferative activity against human K562 cells assessed as cell growth at 10 uM; format: functional; conditions: read-out: Activity; method in brief: as §2
# [16] = test system: MOLT-4; test: Antiproliferative activity against human MOLT4 cells assessed as cell growth at 10 uM; format: functional; conditions: read-out: Activity; method in brief: as §2
# [17] = Antiproliferative activity against human RPMI8266 cells assessed as cell growth at 10 uM; format: functional; conditions: read-out: Activity; method in brief: as §2
# [18] = test system: SR; test: Antiproliferative activity against human SR cells assessed as cell growth at 10 uM; format: functional; conditions: read-out: Activity; method in brief: as §3
# [19] = test system: ACHN; test: Antiproliferative activity against human ACHN cells assessed as cell growth at 10 uM; format: functional; conditions: read-out: Activity; method in brief: as §2
# [20] = test system: CAKI-1; test: Antiproliferative activity against human Caki1 cells assessed as cell growth at 10 uM; format: functional; conditions: read-out: Activity; method in brief: as §2
# [21] = test system: SN12C; test: Antiproliferative activity against human SN12C cells assessed as cell growth at 10 uM; format: functional; conditions: read-out: Activity; method in brief: as §2
# [22] = test system: UO-31; test: Antiproliferative activity against human UO31 cells assessed as cell growth at 10 uM; format: functional; conditions: read-out: Activity; method in brief: as §3
# [23] = test system: LOX IMVI; test: Antiproliferative activity against human LOXIMVI cells assessed as cell growth at 10 uM; format: functional; conditions: read-out: Activity; method in brief: as §2
# [24] = test system: SK-MEL-2; test: Antiproliferative activity against human SK-MEL-2 cells assessed as cell growth at 10 uM; format: functional; conditions: read-out: Activity; method in brief: as §2
# [25] = test system: SK-MEL-5; test: Antiproliferative activity against human SK-MEL-5 cells assessed as cell growth at 10 uM; format: functional; conditions: read-out: Activity; method in brief: as §2
# [26] = test system: UACC-257; test: Antiproliferative activity against human UACC257 cells assessed as cell growth at 10 uM; format: functional; conditions: read-out: Activity; method in brief: as §3
# [27] = test system: UACC-62; test: Antiproliferative activity against human UACC62 cells assessed as cell growth at 10 uM; format: functional; conditions: read-out: Activity; method in brief: as §3
# [28] = test system: DU-145; test: Antiproliferative activity against human DU145 cells assessed as cell growth at 10 uM; format: functional; conditions: read-out: Activity; method in brief: as §2
# [29] = test system: SF-268; test: Antiproliferative activity against human SF268 cells assessed as cell growth at 10 uM; format: functional; conditions: read-out: Activity; method in brief: as §2
# [30] = test system: SF-295; test: Antiproliferative activity against human SF295 cells assessed as cell growth at 10 uM; format: functional; conditions: read-out: Activity; method in brief: as §2
# [31] = test system: SF-539; test: Antiproliferative activity against human SF539 cells assessed as cell growth at 10 uM; format: functional; conditions: read-out: Activity; method in brief: as §2
# [32] = test system: SNB-75; test: Antiproliferative activity against human SNB75 cells assessed as cell growth at 10 uM; format: functional; conditions: read-out: Activity; method in brief: as §3
# [33] = test system: U-251; test: Antiproliferative activity against human U251 cells assessed as cell growth at 10 uM; format: functional; conditions: read-out: Activity; method in brief: as §3
# [34] = test system: HOP-92; test: Antiproliferative activity against human HOP92 cells assessed as cell growth at 10 uM; format: functional; conditions: read-out: Activity; method in brief: as §2
# [35] = test system: NCI-H226; test: Antiproliferative activity against human NCI-H226 cells assessed as cell growth at 10 uM; format: functional; conditions: read-out: Activity; method in brief: as §2
# [36] = test system: NCI-H23; test: Antiproliferative activity against human NCI-H23 cells assessed as cell growth at 10 uM; format: functional; conditions: read-out: Activity; method in brief: as §2
# [37] = test system: NCI-H322M; test: Antiproliferative activity against human NCI-H322M cells assessed as cell growth at 10 uM; format: functional; conditions: read-out: Activity; method in brief: as §2
# [38] = test system: NCI-H460; test: Antiproliferative activity against human NCI-H460 cells assessed as cell growth at 10 uM; format: functional; conditions: read-out: Activity; method in brief: as §2
# [39] = test system: NCI-H522; test: Antiproliferative activity against human NCI-H522 cells assessed as cell growth at 10 uM; format: functional; conditions: read-out: Activity; method in brief: as §2
# [40] = test system: COLO 205; test: Antiproliferative activity against human COLO205 cells assessed as cell growth at 10 uM; format: functional; conditions: read-out: Activity; method in brief: as §2
# [41] = test system: HCC 2998; test: Antiproliferative activity against human HCC2998 cells assessed as cell growth at 10 uM; format: functional; conditions: read-out: Activity; method in brief: as §2
# [42] = test system: HCT-116; test: Antiproliferative activity against human HCT116 cells assessed as cell growth at 10 uM; format: functional; conditions: read-out: Activity; method in brief: as §2
# [43] = test system: HT-29; test: Antiproliferative activity against human HT-29 cells assessed as cell growth at 10 uM; format: functional; conditions: read-out: Activity; method in brief: as §2
# [44] = biological target: Telomerase reverse transcriptase (Homo sapiens) (UniProt O14746); test: Inhibition of TERT in human H1299 cells assessed as residual transcriptional activity at 1 uM after 24 hrs by SEAP reporter gene assay; values are per cent of control
# [45] = biological target: Telomerase reverse transcriptase (Homo sapiens) (UniProt O14746); test: Inhibition of TERT in human H1299 cells assessed as residual transcriptional activity at 10 uM after 24 hrs by SEAP reporter gene assay; values are per cent of control
smiles,measurement,setting,value
CC1(C)Nc2ccc3c(c2N1)C(=O)c1ccccc1C3=O,viability at 10 µM,[1],93%
same,viability at 100 µM,[2],31%
same,inhibition,[3],inactive
same,growth at 10 µM,[4],63.1%
same,growth at 10 µM,[5],91.7%
same,growth at 10 µM,[6],83.6%
same,growth at 10 µM,[7],72.9%
same,growth at 10 µM,[8],125%
same,growth at 10 µM,[9],103%
same,growth at 10 µM,[10],83%
same,growth at 10 µM,[11],96.5%
same,growth at 10 µM,[12],90.2%
same,growth at 10 µM,[13],35.9%
same,growth at 10 µM,[14],129%
same,growth at 10 µM,[15],101%
same,growth at 10 µM,[16],116%
same,growth at 10 µM,[17],99.9%
same,growth at 10 µM,[18],72.4%
same,growth at 10 µM,[19],50.2%
same,growth at 10 µM,[20],61.7%
same,growth at 10 µM,[21],92%
same,growth at 10 µM,[22],30.6%
same,growth at 10 µM,[23],61.9%
same,growth at 10 µM,[24],8.04%
same,growth at 10 µM,[25],86.5%
same,growth at 10 µM,[26],118%
same,growth at 10 µM,[27],67.6%
same,growth at 10 µM,[28],76%
same,growth at 10 µM,[29],90.2%
same,growth at 10 µM,[30],98%
same,growth at 10 µM,[31],93.6%
same,growth at 10 µM,[32],78%
same,growth at 10 µM,[33],87.8%
same,growth at 10 µM,[34],5.1%
same,growth at 10 µM,[35],89.7%
same,growth at 10 µM,[36],87%
same,growth at 10 µM,[37],79.7%
same,growth at 10 µM,[38],71.5%
same,growth at 10 µM,[39],38.9%
same,growth at 10 µM,[40],90.6%
same,growth at 10 µM,[41],137%
same,growth at 10 µM,[42],54.7%
same,growth at 10 µM,[43],103%
same,residual activity,[44],96%
same,residual activity,[45],73%
